Assay results published in ChEMBL document CHEMBL1914423, “New imidazo[2,1-b]thiazole derivatives: synthesis, in vitro anticancer evaluation, and in silico studies” (Eur J Med Chem, 2011).

Assays:
Assay type in all cases: functional
[1] = test system: Malme-3M; assay: Anticancer activity against human MALME-3M cells after 48 hrs by SRB assay; conditions: for CC50: read-out: LC50 (the source's name)
In short: (§1)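 NCI five-dose screen. Cells in RPMI 1640 with 5% FBS and 2 mM L-glutamine, seeded at 5000–40,000 cells/well according to doubling time, then pre-incubated 24 h at 37 °C in 5% CO2. Drugs dissolved in DMSO, five concentrations by 10-fold or 1/2-log dilution. Cells fixed with TCA, SRB-stained, A515 read. IC50 solved from [(Ti−Tz)/(C−Tz)]×100 = 50.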

[2] = test system: SW-620; assay: Anticancer activity against human SW620 cells after 48 hrs by SRB assay; conditions: SW-620, 48 h; for CC50: read-out: LC50 (the source's name)
In short: (§2)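 NCI-60 five-dose mode: cells in RPMI 1640 with 5% FBS and 2 mM glutamine, plated at 5000–40,000 cells/well, and preincubated 24 h, with time-zero plates TCA-fixed. Drug given at five concentrations (10-fold or ½-log serial dilutions). Cold TCA fixation 60 min at 4 °C, SRB stain, Tris solubilization, A515. IC50 taken where [(Ti−Tz)/(C−Tz)]×100 = 50.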

[3] = test system: EKVX; assay: Anticancer activity against human EKVX cells after 48 hrs by SRB assay; in short: as §1
[4] = test system: OVCAR-4; assay: Anticancer activity against human OVCAR4 cells after 48 hrs by SRB assay; conditions: OVCAR-4, 48 h; for CC50: read-out: LC50 (the source's name)
[5] = test system: OVCAR-3; assay: Anticancer activity against human OVCAR3 cells after 48 hrs by SRB assay; conditions: OVCAR-3, 48 h; for CC50: read-out: LC50 (the source's name)
[6] = test system: LOX IMVI; assay: Anticancer activity against human LOXIMVI cells after 48 hrs by SRB assay; conditions: for CC50: read-out: LC50 (the source's name); in short: as §1
[7] = test system: HCC 2998; assay: Anticancer activity against human HCC2998 cells after 48 hrs by SRB assay; conditions: HCC 2998, 48 h; for CC50: read-out: LC50 (the source's name); in short: as §1
[8] = test system: KM12; assay: Anticancer activity against human KM12 cells after 48 hrs by SRB assay; conditions: KM12, 48 h; for CC50: read-out: LC50 (the source's name); in short: as §1
[9] = test system: SF-295; assay: Anticancer activity against human SF295 cells after 48 hrs by SRB assay; conditions: SF-295, 48 h; for CC50: read-out: LC50 (the source's name)
[10] = test system: HT-29; assay: Anticancer activity against human HT-29 cells after 48 hrs by SRB assay; conditions: HT-29, 48 h; for CC50: read-out: LC50 (the source's name); in short: as §1
[11] = test system: CCRF-CEM; assay: Anticancer activity against human CCRF-CEM cells after 48 hrs by SRB assay; conditions: for CC50: read-out: LC50 (the source's name); in short: as §1
[12] = test system: HL-60(TB); assay: Anticancer activity against human HL-60(TB) cells after 48 hrs by SRB assay; conditions: HL-60, 48 h
In short: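 NCI-60 five-dose screen. Cells grown in RPMI 1640 with 5% FBS and 2 mM L-glutamine, seeded at 5000–40,000 cells/well, and held 24 h at 37 °C and 5% CO₂ before drug. DMSO stocks were diluted into five concentrations (10-fold or ½-log steps). Settled suspension cells were fixed with cold TCA, SRB-stained, and read at 515 nm. […] was taken where [(Ti−Tz)/(C−Tz)]×100 = 50.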

[13] = test system: A498; assay: Anticancer activity against human A498 cells after 48 hrs by SRB assay; conditions: A498, 48 h; for CC50: read-out: LC50 (the source's name); in short: as §1
[14] = test system: IGROV-1; assay: Anticancer activity against human IGROV1 cells after 48 hrs by SRB assay; conditions: IGROV-1, 48 h; for CC50: read-out: LC50 (the source's name); in short: as §1
[15] = test system: OVCAR-5; assay: Anticancer activity against human OVCAR5 cells after 48 hrs by SRB assay; conditions: OVCAR-5, 48 h; for CC50: read-out: LC50 (the source's name)
[16] = test system: HCT-15; assay: Anticancer activity against human HCT15 cells after 48 hrs by SRB assay; conditions: HCT-15, 48 h; for CC50: read-out: LC50 (the source's name); in short: as §1
[17] = test system: U-251; assay: Anticancer activity against human U251 cells after 48 hrs by SRB assay; conditions: U-251, 48 h; for CC50: read-out: LC50 (the source's name); in short: as §2
[18] = test system: K562; assay: Anticancer activity against human K562 cells after 48 hrs by SRB assay; conditions: K562, 48 h; for CC50: read-out: LC50 (the source's name); in short: as §1
[19] = test system: DU-145; assay: Anticancer activity against human DU145 cells after 48 hrs by SRB assay; conditions: DU-145, 48 h; for CC50: read-out: LC50 (the source's name); in short: as §1
[20] = test system: CAKI-1; assay: Anticancer activity against human Caki1 cells after 48 hrs by SRB assay; conditions: CAKI-1, 48 h; for CC50: read-out: LC50 (the source's name); in short: as §1
[21] = test system: COLO 205; assay: Anticancer activity against human COLO205 cells after 48 hrs by SRB assay; conditions: COLO 205, 48 h; for CC50: read-out: LC50 (the source's name); in short: as §1
[22] = test system: SR; assay: Anticancer activity against human SR cells after 48 hrs by SRB assay; conditions: for CC50: read-out: LC50 (the source's name); in short: as §2
[23] = test system: NCI-H322M; assay: Anticancer activity against human NCI-H322M cells after 48 hrs by SRB assay; conditions: for CC50: read-out: LC50 (the source's name)
[24] = test system: T47D; assay: Anticancer activity against human T47D cells after 48 hrs by SRB assay; conditions: for CC50: read-out: LC50 (the source's name); in short: as §2
[25] = test system: HOP-92; assay: Anticancer activity against human HOP92 cells after 48 hrs by SRB assay; conditions: HOP-92, 48 h; for CC50: read-out: LC50 (the source's name); in short: as §1
[26] = test system: SF-268; assay: Anticancer activity against human SF268 cells after 48 hrs by SRB assay; conditions: SF-268, 48 h; for CC50: read-out: LC50 (the source's name)

## O=C(NCCNc1nccc(-c2c(-c3cccc(O)c3)nc3sccn23)n1)Nc1cccc(C(F)(F)F)c1
[1]
  GI50: 2.09 µM
  TGI: 7.3 µM
  CC50: 50.7 µM
[2]
  GI50: 3.84 µM
  TGI: 13.4 µM
  CC50: 64.5 µM
[3]
  GI50: 4.16 µM
  LC50: > 100 µM
  TGI: 36.6 µM
[4]
  GI50: 3.97 µM
  TGI: 14.2 µM
  CC50: 39.7 µM
[5]
  GI50: 5.52 µM
  TGI: 22.7 µM
  CC50: 87.3 µM
[6]
  GI50: 4.05 µM
  TGI: 26.2 µM
  CC50: > 100 µM
[7]
  GI50: 2.68 µM
  TGI: 5.77 µM
  CC50: 74.9 µM
[8]
  GI50: 2.78 µM
  TGI: 6.98 µM
  CC50: 29.9 µM
[9]
  GI50: 4.16 µM
  TGI: 29.7 µM
  CC50: > 100 µM
[10]
  GI50: 3.45 µM
  TGI: 10.8 µM
  CC50: 49.9 µM
[11]
  GI50: 3.25 µM
  TGI: 13.7 µM
  CC50: > 100 µM
[12]
  GI50: 2.85 µM
  LC50: > 100 µM
  TGI: 6.03 µM
[13]
  GI50: 7.33 µM
  TGI: 32.6 µM
  CC50: > 100 µM
[14]
  GI50: 3.48 µM
  TGI: 13.1 µM
  CC50: 93.4 µM
[15]
  GI50: 16.3 µM
  TGI: 65.3 µM
  CC50: > 100 µM
[16]
  GI50: 4.26 µM
  TGI: 24.1 µM
  CC50: > 100 µM
[17]
  GI50: 4.95 µM
  TGI: 23.6 µM
  CC50: > 100 µM
[18]
  GI50: 3.42 µM
  TGI: 57.1 µM
  CC50: > 100 µM
[19]
  GI50: 5.37 µM
  TGI: 30 µM
  CC50: > 100 µM
[20]
  GI50: 14.2 µM
  TGI: 50.5 µM
  CC50: > 100 µM
[21]
  GI50: 3.36 µM
  TGI: 12 µM
  CC50: 59.5 µM
[22]
  GI50: 6.08 µM
  TGI: 40 µM
  CC50: > 100 µM
[23]
  GI50: 6.13 µM
  TGI: 26 µM
  CC50: > 100 µM
[24]
  GI50: 6.52 µM
  TGI: 25.6 µM
  CC50: 97.1 µM
[25]
  GI50: 2.19 µM
  TGI: 9.38 µM
  CC50: > 100 µM
[26]
  GI50: 3.45 µM
  TGI: 14.6 µM
  CC50: > 100 µM

## COc1cccc(-c2nc3sccn3c2-c2ccnc(NCCNC(=O)Nc3cccc(C(F)(F)F)c3)n2)c1
[1]
  GI50: 3.86 µM
  TGI: 26.8 µM
  CC50: > 100 µM
[2]
  GI50: 4.47 µM
  TGI: 91.5 µM
  CC50: > 100 µM
[3]
  GI50: 3.55 µM
  LC50: > 100 µM
  TGI: 59.6 µM
[4]
  GI50: 3.78 µM
  TGI: 34.1 µM
  CC50: > 100 µM
[5]
  GI50: 4.22 µM
  TGI: 20.3 µM
  CC50: > 100 µM
[6]
  GI50: 4.11 µM
  TGI: > 100 µM
  CC50: > 100 µM
[7]
  GI50: 3.75 µM
  TGI: 18.7 µM
  CC50: > 100 µM
[8]
  GI50: 3.36 µM
  TGI: 10.1 µM
  CC50: 39.3 µM
[9]
  GI50: 2.8 µM
  TGI: 14.9 µM
  CC50: > 100 µM
[10]
  GI50: 3.33 µM
  TGI: 14 µM
  CC50: > 100 µM
[11]
  GI50: 8.43 µM
  TGI: > 100 µM
  CC50: > 100 µM
[12]
  GI50: 2.92 µM
  LC50: > 100 µM
  TGI: 7.43 µM
[13]
  GI50: 2.44 µM
  TGI: 17.5 µM
  CC50: > 100 µM
[14]
  GI50: 3.32 µM
  TGI: 21.8 µM
  CC50: > 100 µM
[15]
  GI50: 6.37 µM
  TGI: 52.2 µM
  CC50: > 100 µM
[16]
  GI50: 3.05 µM
  TGI: 16.4 µM
  CC50: > 100 µM
[17]
  GI50: 3.95 µM
  TGI: 19.8 µM
  CC50: > 100 µM
[18]
  GI50: 3.48 µM
  TGI: > 100 µM
  CC50: > 100 µM
[19]
  GI50: 5.13 µM
  TGI: 95.5 µM
  CC50: > 100 µM
[20]
  GI50: 3.5 µM
  TGI: 10.3 µM
  CC50: > 100 µM
[21]
  GI50: 5.37 µM
  TGI: 19.2 µM
  CC50: 58 µM
[22]
  GI50: 3.75 µM
  TGI: 29.7 µM
  CC50: > 100 µM
[23]
  GI50: 7.23 µM
  TGI: > 100 µM
  CC50: > 100 µM
[24]
  GI50: 3.77 µM
  TGI: 13.8 µM
  CC50: 61 µM
[25]
  GI50: 0.853 µM
  TGI: 9.47 µM
  CC50: > 100 µM
[26]
  GI50: 4.59 µM
  TGI: 43.4 µM
  CC50: > 100 µM
